Bioassay records (PubChem BioAssay)
RGS4 inh: RGS4 inhibitors, primary screen, cell-based, HEK293 M3R inducible RGS4, calcium flux | AID 463165, 2010 | B-score at 10 µM | Fluo-4 calcium flux; active compounds read high; triggered by carbachol at its EC20 | Regulator of G-protein signaling 4 (Homo sapiens), P49798 | 310,000 tested, 0.45% active;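 active = B-score, a plate-corrected calcium signal, over three deviations above library mean, with baseline fluorescence within five deviations of library mean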;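 also: RGS4 expression induced by doxycycline in cells with stable M3 receptor; B-score is computed from the integrated fluorescence ratio over baseline after carbachol; higher B-score means a larger calcium signal and so more RGS4 inhibition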
Target sequence (P49798 whole entry, looked up): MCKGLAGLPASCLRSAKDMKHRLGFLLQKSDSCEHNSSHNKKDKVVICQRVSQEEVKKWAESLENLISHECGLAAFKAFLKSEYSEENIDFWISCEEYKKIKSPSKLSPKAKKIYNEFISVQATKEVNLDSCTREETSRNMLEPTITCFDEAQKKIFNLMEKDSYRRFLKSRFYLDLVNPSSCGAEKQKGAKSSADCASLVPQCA
RGS4 act: RGS4 potentiators or activators, primary screen, cell-based, HEK293 M3R inducible RGS4, calcium flux. carbachol calcium flux Fluo4; active compounds read low. B-score at 10 µM. 310,000 tested, 0.92% active;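 active = B-score of the integrated calcium signal more than 4 SD below the library mean, with starting fluorescence not abnormally high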;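 also: negative B-score means reduced calcium response which marks RGS4 activation or potentiation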
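Also added: carbachol at ECmax as muscarinic agonist stimulus; Assay system: HEK293 cells with stable M3R and inducible RGS4; Timing: overnight RGS4 induction, 30 min dye load 37 °C, 20 min compound RT; Measured by: Fluo4-AM (2 µM) calcium-flux fluorescence, kinetic read.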
MrgX1 antagonist: antagonists of human MrgX1 receptor, primary screen, HEK293 cells, Fluo-4 calcium flux | BAM8-22 antagonism; active compounds read low | Mas-related G-protein coupled receptor member X1 (Homo sapiens), Q96LB2 | 310,000 tested, 1.3% active | B-score at 10 µM | AID 588676, 2011;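 active = calcium-response B-score plate-corrected more than 3 library SD below zero, starting fluorescence within 5 deviations, no agonist response on first addition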;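 also: peak minus trough fluorescence over baseline after final BAM8-22 challenge near maximal dose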
Target sequence (Q96LB2 whole entry, looked up): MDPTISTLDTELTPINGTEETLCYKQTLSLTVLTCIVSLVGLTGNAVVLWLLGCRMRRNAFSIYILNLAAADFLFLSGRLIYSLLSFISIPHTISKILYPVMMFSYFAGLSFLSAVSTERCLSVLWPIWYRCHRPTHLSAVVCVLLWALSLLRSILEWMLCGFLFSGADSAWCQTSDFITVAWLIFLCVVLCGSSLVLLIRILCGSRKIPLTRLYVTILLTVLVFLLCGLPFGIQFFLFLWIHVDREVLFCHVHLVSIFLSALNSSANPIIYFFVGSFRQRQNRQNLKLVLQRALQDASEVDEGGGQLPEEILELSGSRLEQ
MrgX1 PAM: positive allosteric modulators of MrgX1, primary screen, HEK293 cells, Fluo-4 calcium flux; FDSS; active compounds read high; Mas-related G-protein coupled receptor member X1 (Homo sapiens), Q96LB2; B-score at 10 µM; 310,000 tested, 0.63% active;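 active = plate-corrected calcium response at least 3 library SD above typical, normal starting fluorescence, not activating the receptor alone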;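 also: compound read alongside a low EC10 to EC30 dose of BAM8-22 agonist; peak minus trough fluorescence over baseline measured at the second addition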
MrgX1 agonist: agonists of human MrgX1 receptor, primary screen, HEK293 cells, Fluo-4 calcium flux; AID 588627, 2011; Fluo-4 calcium fluorescence, agonist mode; active compounds read high; 310,000 tested, 0.44% active; Mas-related G-protein coupled receptor member X1 (Homo sapiens), Q96LB2; B-score at 10 µM;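 active = calcium response B-score plate-corrected fluorescence ratio at least 3 library SD, with starting fluorescence B-score inside 5 SD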
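System: HEK293 cells stably expressing human MrgX1 receptor; Dosing: test compound in the initial addition of three; Schedule: overnight plating, then 30 min 37 °C plus 30 min room-temperature dye loading; Detection: kinetic calcium dye fluorescence, Fluo-4 NW; Controls: per-plate positive and negative controls for Z′ factor.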
RGS4 inh valid: enhanced carbachol calcium response, M3R/RGS4 cells, RGS4 inhibitor project, cell-based, validation screen, HEK293 M3R/RGS4, calcium flux; calcium response, % at 10 µM; shares compounds with RGS4 inh; AID 492999, 2010; carbachol calcium Fluo-4 fluorescence; carbachol added at its EC20; 0 = buffer wells, 100 = carbachol control; 1,700 tested, 65% active;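 active = duplicate-averaged calcium response above the buffer-only control mean plus 5 SD of those controls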;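 also: integrated fluorescence ratio F max minus min over baseline F0; higher response in RGS4-induced cells means RGS4 inhibition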
M3R Ca ctr: carbachol calcium response in non-induced M3R cells, confirmation, counter-screen for RGS4 inhibitor project, cell-based, HEK293 M3R; 1,900 tested, 20% active; shares compounds with RGS4 inh; carbachol calcium Fluo-4; submaximal (EC20) carbachol stimulus; buffer wells 0%, carbachol control wells 100%; activity (percent), % at 10 µM; call rule not given here;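 also: RGS4 induction absent so cells express M3R without RGS4; higher means more calcium signal and flags a non-specific hit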
RGS4 inh ctr2: second RGS4 inhibitor counter-screen in uninduced cells lacking carbachol; shares compounds with RGS4 inh; HEK293 M3R/RGS4 non-induced, Fluo-4 calcium, no carbachol; normalised: buffer wells 0%, carbachol wells 100%; calcium response (agonist-mode artifact), % at 10 µM; 1,900 tested, 22% active; AID 493001;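 active = duplicate-averaged calcium rise in uninduced cells above buffer wells' mean plus 5 SD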
* marks the source's active call; other numbers are inactive results; i = inactive; x = no result given. This is a sample that favours compounds with a hit; in the whole collection about 3.5% have one here.

SMILES	RGS4 inh	RGS4 act	MrgX1 antagonist	MrgX1 PAM	MrgX1 agonist	RGS4 inh valid	M3R Ca ctr	RGS4 inh ctr2
CCC(=O)NC(c1ccccc1)c1c(OC(C)=O)ccc2ccccc12 (stereo not given)	i	i	i	i	i	x	45%*	7.0%*
Cc1[nH]c2ccccc2c1/C=N/Nc1nc(N2CCCCC2)nc(N2CCCCC2)n1	11*	i	i	i	i	38%*	63%*	i
COc1cccc(CNc2ccccn2)c1O	i	i	i	i	i	x	x	x
CCOC(=O)CCc1c(C)nc(SCc2ccc(C(=O)O)cc2)c(C#N)c1C	i	i	i	i	i	x	x	x
CCOc1ccccc1/C=C(\C#N)C(=O)Nc1cccc(C(=O)O)c1	5*	i	i	i	i	14%*	i	i
O=C(CCN1CCCCC1)c1ccc2c(c1)OCCO2	i	i	i	i	i	i	i	i
Nc1nc(Cl)cc(N2CCC(c3cc(-c4ccc(Cl)cc4Cl)n[nH]3)CC2)n1	7.3*	i	i	i	i	16%*	i	i
O=C(COc1ccccc1C(=O)c1cnn(-c2ccccc2)c1)Nc1ccc2ccccc2c1	i	i	i	i	i	x	x	x
Cc1ccc(-c2nc3cnccn3c2Nc2c(C)cccc2C)o1	6.3*	i	i	i	i	8.0%*	i	26%*
CCCCC(=O)NNC(=S)NC(=O)c1ccc([N+](=O)[O-])cc1	i	i	i	i	i	x	x	x
COc1ccc(/C=N/n2c(C)nnc2C)c(OC)c1	i	i	i	i	i	x	x	x
O=C1ON=C(c2cccc([N+](=O)[O-])c2)/C1=C/c1ccc(O)cc1	16*	i	i	i	i	44%*	i	29%*
COc1cc(NC(=S)N2CCN(C)CC2)cc(OC)c1	i	i	i	i	i	x	x	x
NS(=O)(=O)c1ccc(Sc2ccc3c(c2)CCC3)nc1	i	i	i	i	i	x	x	x
CCCS(=O)(=O)N1CCCC(C(=O)Nc2ccc3c(c2)CCC3)C1 (stereo not given)	i	i	i	i	i	x	x	x
Cc1ccc(/C=C/C(=O)N2CCC(Cc3ccccc3)CC2)cc1	i	i	i	i	i	x	x	x
CCn1c(=O)c(=O)[nH]c2cc(C(=O)N3CCN(Cc4ccc5c(c4)OCO5)CC3)ccc21	i	i	i	i	i	x	x	x
O=c1c2ccccc2nc2c3ccccc3c(NCc3cccnc3)nn12	i	i	i	i	i	x	x	x
CCOC(=O)N1CCc2c(sc3c2c(=O)n(Cc2ccccc2)c(=O)n3Cc2ccc(C)cc2)C1	8.7*	i	i	i	i	38%*	30%*	i
Cc1c(C(=O)Oc2cccc3cccnc23)cccc1[N+](=O)[O-]	10*	i	i	i	i	56%*	i	i
NC(=O)C1CCN(c2ccc3c(c2)S(=O)(=O)c2ccccc2C3=O)CC1	i	i	i	i	i	x	x	x
CCc1ccccc1-n1nnc(-c2ccccc2)n1	i	i	i	i	i	x	x	x
Cc1ccc2c(c1)cc(CN(Cc1cccnc1)C(=O)c1ccccc1)c1nnnn12	i	i	i	i	i	x	x	x
CCn1c(CC(=O)Nc2ccccc2)nnc1SCC(=O)Nc1nnc(C)s1	i	i	i	i	i	x	x	x
COc1ccc(C=C(C(C)=O)C(C)=O)cc1OC	18*	i	i	i	i	28%*	44%*	i
SMILES	RGS4 inh	RGS4 act	MrgX1 antagonist	MrgX1 PAM	MrgX1 agonist	RGS4 inh valid	M3R Ca ctr	RGS4 inh ctr2
O=C(NCc1ccco1)C(c1ccncc1)N(C(=O)Cn1nnc2ccccc21)c1ccccc1F (stereo not given)	i	i	i	i	i	x	x	x
O=C(NCc1cccnc1)/C(=C/c1ccccc1)NC(=O)c1ccccc1	5.2*	i	i	i	i	i	i	i
CCC1(CC)Cc2ccccc2-c2nc(NCCCO)[nH]c(=O)c21	37*	i	i	i	i	71%*	53%*	7.5%*
CCOc1ccccc1N1CCN(Cc2cn[nH]c2-c2ccc(F)cc2)CC1	6.8*	i	i	i	i	44%*	44%*	i
O=C(O)c1cccc(N2C(=O)c3ccc(C(=O)c4cccc([N+](=O)[O-])c4)cc3C2=O)c1	i	i	i	i	i	x	x	x
O=C(CCN1Cc2ccccc2C1)c1ccc2c(c1)OCCO2	17*	i	i	i	i	95%*	i	23%*
Cc1ccc(N2C(=O)[C@@H]3C(C(=O)C(c4ccccc4)c4ccccc4)=NN[C@@H]3C2=O)cc1	7.2*	i	i	i	i	29%*	102%*	i
Cc1c(/C=N/NC(=O)CNc2ccccc2)c2ccccn2c1C(=O)c1ccccc1	i	i	i	i	i	i	i	16%*
Cn1c2ccccc2c2c(C(=O)NCc3ccco3)cn(C3CCCCC3)c(=O)c21	i	i	i	i	i	i	i	i
COc1cc(OC)c(C2N(C)c3ccccc3N2C)cc1OC	i	i	i	i	i	x	x	x
O=C(O)C(c1ccccc1)N1C(=O)/C(=C\c2ccc(-c3ccc(Br)cc3)o2)SC1=S (stereo not given)	9.6*	-7.8*	x	x	x	9.0%*	i	234%*
O=C1CC(Cc2ccccc2)C(=O)N1CCc1ccc2c(c1)OCO2 (stereo not given)	i	i	i	i	i	x	x	x
COC(=O)[C@H](Cc1c[nH]c2ccccc12)NC(=O)Nc1ccccc1OC	i	i	i	i	i	x	x	x
